Compound activity deposited in PubChem BioAssay by several laboratories.
T cruzi repl = T. cruzi replication inhibition; T. cruzi beta-gal in NIH3T3, luminescence, 90 h; inhibition, % (no concentration beside the values); 300,000 compounds, 1.4% hits;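 active means mean inhibition across valid replicates above about 55%, limit read from the data; inconclusive means mean below that limit but half or more replicates reach it; inactive means mean below it, under half of replicates reach it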;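 further: signal also drops with host cell toxicity which is not excluded here; 0% = plate median of DMSO wells and 100% = zero luminescence signal; higher percent means less beta-gal luminescence so fewer parasites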
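System: mouse NIH/3T3 fibroblasts infected with β-gal-expressing T. cruzi Tulahuen C4 / Input: NIH/3T3 cells, 5,000 per well / Buffer or medium: Low-serum DMEM with 2% FBS / Probe or stimulus: 5000 reporter trypomastigotes per well / Schedule: ≥90 h infection period, 3 h prior cell attachment / Measured by: GalScreen luminescence, 60 min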
Efflux pump mplx = antifungal efflux pump inhibition, Nile Red retention. S. cerevisiae Candida pump triplex. inhibition, % at 10 µM. 330,000 compounds, 0.44% hits. AID 485275;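 active means plate passing quality check with inhibition over a set limit, or well fluorescence over plate mean plus 4 SD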;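 further: Nile Red retained in pooled yeast measured as flow cytometry median fluorescence; 0% = buffer negative control and 100% = Enniatin B positive control; higher means more Nile Red kept so more efflux inhibition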
HDAC3 inh = human HDAC3 inhibition; AID 2718; inhibition, % at 8.3 µM; recombinant HDAC3, fluorogenic peptide/trypsin coupled, fluorescence; O15379; 320,000 compounds, 0.15% hits; in the data active means inhibition above about 26%, passing the limit was not always enough; inconclusive means no clear call, values can overlap the other calls
Target sequence (O15379 whole entry, looked up): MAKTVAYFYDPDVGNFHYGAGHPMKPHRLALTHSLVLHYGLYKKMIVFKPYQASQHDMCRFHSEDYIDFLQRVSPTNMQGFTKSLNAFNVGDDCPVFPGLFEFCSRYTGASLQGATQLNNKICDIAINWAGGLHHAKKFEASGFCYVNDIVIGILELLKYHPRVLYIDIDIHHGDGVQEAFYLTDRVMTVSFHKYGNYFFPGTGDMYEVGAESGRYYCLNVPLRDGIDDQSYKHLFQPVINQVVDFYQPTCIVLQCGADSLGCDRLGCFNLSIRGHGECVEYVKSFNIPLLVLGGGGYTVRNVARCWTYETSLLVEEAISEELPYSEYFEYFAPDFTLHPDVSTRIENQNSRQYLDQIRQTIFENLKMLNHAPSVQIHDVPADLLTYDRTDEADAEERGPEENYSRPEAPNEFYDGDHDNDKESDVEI
AI-2 QS mod = Vibrio harveyi AI-2 quorum sensing modulation; Vibrio harveyi JMH597 AI-2 luminescence/OD600 ratio, 9 h; hits give low values; strain lacks LuxN and CqsS sensors; 0 = neutral-control median; AID 2094; 300,000 compounds, 0.4% hits; activity change, % at 7.5 µM; in the data active means activity change below about -75%, passing the limit was not always enough; inconclusive means no clear call, values can overlap the other calls;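 further: luminescence divided by OD600 gain over 9 h not by final OD600 alone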
PolyA inh = yeast polyadenylation inhibition | activity score, % at 12 µM | AID 1875 | S. cerevisiae SKY197-pL101 polyadenylation reporter, beta-gal luminescence; efflux-impaired pdr1/pdr3 knockout yeast; score 100 = 6 SD above DMSO | 300,000 compounds, 0.02% hits;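 active means lowest replicate activity score at least 50, where 100 means six control SD above control mean; inconclusive means lowest score under 50 but half or more replicates reach 50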;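 further: yeast exposed to compound for 9 h at 30 °C; higher score means more reporter readthrough which indicates perturbed polyadenylation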
JMH597 growth = retest: blocks Vibrio harveyi JMH597 growth | shares compounds with AI-2 QS mod | OD600 absorbance, 9 h; lacks LuxN and CqsS sensors | growth inhibition, % at 7.5 µM | 750 compounds, 1% hits;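 active means every replicate shows growth inhibition above 50%; inconclusive means at least half, but not all, replicates pass that cutoff; inactive means fewer than half of replicates pass it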
BB721 const-QS lum = retest counter-screen: luminescence loss in constitutive-on quorum sensing strain BB721. Vibrio harveyi BB721 luminescence, 9 h. AID 2727. inhibition, % at 7.5 µM. 750 compounds, 95% hits. shares compounds with AI-2 QS mod;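 active means inhibition above about 80% in every replicate, not just on average, limit read from the data; inconclusive means at least half of replicates past the limit, but not all; inactive means fewer than half of replicates past the limit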
BB721 growth = retest: inhibitors of Vibrio harveyi BB721 growth; shares compounds with AI-2 QS mod; OD600 absorbance, 9 h; growth inhibition, % at 7.5 µM; 750 compounds, 3% hits;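 active means every replicate shows growth inhibition above 50%; inconclusive means at least half but not all replicates above 50% inhibition; inactive means under half of replicates above 50% inhibition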
AI-2 QS JMH597 = Vibrio harveyi AI-2 signaling luminescence modulation – JMH597 strain, confirmation; inhibition, % at 7.5 µM; Vibrio harveyi JMH597 AI-2 quorum sensing luminescence, 9 h; luxN and CqsS knockout, AI-2 only; 750 compounds, 97% hits; shares compounds with AI-2 QS mod;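 active means every replicate shows more than 75% inhibition of signal versus neutral control wells; inconclusive means half to three quarters of replicates exceed 75% inhibition; inactive means fewer than half of replicates exceed 75% inhibition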
Cmpd fluor yeast = compound fluorescence in yeast efflux pump counter-screen; shares compounds with Efflux pump mplx; S. cerevisiae AD/pABC3, flow cytometry; fluorescence ratio to DMSO, % at 10 µM; 1,700 compounds, 4% hits; AID 588517;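 active means fluorescence ratio to DMSO above its plate's cutoff, the plate mean ratio plus 5 SD, cut at about 210% in these data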;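 further: unstained yeast with no Nile Red so the signal is compound autofluorescence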
CaMdr1 efflux inh = Candida Mdr1 efflux pump inhibition; 1,700 compounds, 1% hits; S. cerevisiae AD/CaMDR1, Nile Red efflux, flow cytometry; inhibition, % at 10 µM; AID 588518; shares compounds with Efflux pump mplx; in the data active means inhibition above about 26%;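 further: 0% = DMSO vehicle and 100% = reference inhibitor; higher means more Nile Red retained so more efflux inhibition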
Cdr2 pump inh = inhibitors of Candida albicans Cdr2 efflux pump; 1,700 compounds, 4% hits; Nile Red retention ratio vs DMSO, % at 10 µM; AID 588520; S. cerevisiae AD/CaCDR2, Nile Red retention, flow cytometry; shares compounds with Efflux pump mplx; in the data active means Nile Red retention ratio vs DMSO above about 190%;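 further: higher ratio means more blocking of Cdr2 efflux of the dye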
Cdr1 pump inh = Candida Cdr1 efflux pump inhibition. 1,700 compounds, 1% hits. inhibition, % at 10 µM. shares compounds with Efflux pump mplx. S. cerevisiae AD/CaCDR1, Nile Red efflux, flow cytometry. AID 588522;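 active means inhibition above the screen-wide mean plus twice its standard deviation, cut at about 32% in these data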
The depositor's hits bear a star; ? = inconclusive; nt = no result shown; ! = a repeat was not active. An excerpt weighted towards active compounds, which were near 2.2% of everything screened.

SMILES	T cruzi repl	Efflux pump mplx	HDAC3 inh	AI-2 QS mod	PolyA inh	JMH597 growth	BB721 const-QS lum	BB721 growth	AI-2 QS JMH597	others
Cn1c(-c2ccccc2O)cc2ccccc21	nt	0.2*	-12	-3	-9	nt	nt	nt	nt	Cmpd fluor yeast=100;CaMdr1 efflux inh=0;Cdr2 pump inh=103;Cdr1 pump inh=0
NC1=NC[C@H](Cc2ccccc2)N1CCCCC1CCCCC1	48	1.1*	7	21	1	nt	nt	nt	nt	Cmpd fluor yeast=116;CaMdr1 efflux inh=0;Cdr2 pump inh=121;Cdr1 pump inh=0
C[C@@]12C(=O)Nc3ccc(Cl)cc3C(=O)N1[C@H]1c3cc(Cl)ccc3OC[C@@H]1[C@@H]2c1ccccc1	nt	0	2	nt	nt	nt	nt	nt	nt	Cmpd fluor yeast=103;CaMdr1 efflux inh=0;Cdr2 pump inh=116;Cdr1 pump inh=0
CC1(C)C(=O)Nc2ccccc2N1C(=O)COC(=O)CCSc1ccccc1	0	0	12	-85*	6	7	92*	-29	95*
CCOc1ccc(NC(=O)C2CCN(S(=O)(=O)c3cccnc3)CC2)cc1	2	0	5	-86*	1	20	95*	14	97*
CCOC(=O)c1cc(-c2ccccc2)n[nH]1	-4	0	-4	-11	7	nt	nt	nt	nt
COc1ccc(CC(=O)O/N=C(\N)c2ccc(OC)cc2)cc1	-1	0	4	-94*	26	-13	97*	-62	98*	Cmpd fluor yeast=113;CaMdr1 efflux inh=0;Cdr2 pump inh=112;Cdr1 pump inh=0
COC(=O)c1cc(-c2ccccc2)n(CCN)c1C	-18	0	-4	14	5	nt	nt	nt	nt
O=S(=O)(Nc1cc(Sc2ncn[nH]2)c(O)c2ccccc12)c1ccccc1	nt	nt	nt	nt	nt	nt	nt	nt	nt	Cmpd fluor yeast=100;CaMdr1 efflux inh=0;Cdr2 pump inh=96;Cdr1 pump inh=0
CC(Oc1ccccc1F)c1nnc(SCC(=O)Nc2ccc(N3CCOCC3)cc2)o1 (configuration not stated)	nt	0	-2	nt	nt	nt	nt	nt	nt
CCc1nnc(NC(=O)CSc2ccc(-c3cccs3)nn2)s1	-18	0	-4	-89*	1	-8	97*	11	98*
CCOC(=O)C1CCCCN1S(=O)(=O)c1ccc2c(c1)CC(C)N2C(=O)C1CCC1 (configuration not stated)	12	0	-4	7	-3	nt	nt	nt	nt	Cmpd fluor yeast=103;CaMdr1 efflux inh=0;Cdr2 pump inh=96;Cdr1 pump inh=0
CCCCC(=O)NC(=S)Nc1ccc(S(=O)(=O)N2CCCC2)cc1	0	0	3	-84*	8	17	86*	5	92*
Cc1ccc(O)c(N/C=C/C(=O)c2ccc(F)cc2)c1	-12	0	1	?	1	21	86*	33	89*
CCN1CCN(C(=O)c2nn(C)c3c2CS(=O)(=O)c2ccccc2-3)CC1	-13	0	-4	13	12	nt	nt	nt	nt
CCc1ccc(N/C(SCc2ccccc2C)=C(/C#N)C(=O)NCc2ccco2)cc1	50	0	2	14	nt	nt	nt	nt	nt
COc1ccc(NC(=O)CSc2nnc(Cc3cccs3)n2-c2ccc(C)cc2)cc1	6	0	3	nt	-18	nt	nt	nt	nt	Cmpd fluor yeast=97;CaMdr1 efflux inh=0;Cdr2 pump inh=97;Cdr1 pump inh=0
CC(SC1=NCCN1S(=O)(=O)c1ccccc1)c1ccccc1 (configuration not stated)	8	0	-6	13	-16	nt	nt	nt	nt
Cc1ccc(S(=O)(=O)N2CCOCC2)cc1NC(=O)COC(=O)CNC(=O)c1ccccc1	-4	9.1*	-3	4	-3	nt	nt	nt	nt	Cmpd fluor yeast=102;CaMdr1 efflux inh=0;Cdr2 pump inh=101;Cdr1 pump inh=0
C[C@@]12C(=O)Nc3ccccc3C(=O)N1[C@H]1c3cc(Cl)ccc3OC[C@@H]1[C@@H]2c1ccccc1	nt	0	4	nt	nt	nt	nt	nt	nt	Cmpd fluor yeast=98;CaMdr1 efflux inh=0;Cdr2 pump inh=96;Cdr1 pump inh=0
Cc1ccc(SCc2nc(-c3cccnc3)no2)cc1	4	0	-4	?	8	23	96*	10	97*
COc1ccc(NC(=O)Nc2cccc3c2O[C@H](CN(C)C(=O)NC2CCCCC2)[C@@H](C)CN([C@H](C)CO)C3=O)cc1	nt	0	-2	nt	nt	nt	nt	nt	nt	Cmpd fluor yeast=102;CaMdr1 efflux inh=0;Cdr2 pump inh=119;Cdr1 pump inh=0
Cc1ccccc1OCCC(=O)OCC(=O)c1c(N)n(CC(C)C)c(=O)n(C)c1=O	-28	6.2*	5	21	0	nt	nt	nt	nt	Cmpd fluor yeast=99;CaMdr1 efflux inh=0;Cdr2 pump inh=96;Cdr1 pump inh=0
O=C1NC2(CCCC2)C(=O)N1CC(=O)N(Cc1ccccc1)c1ccccc1	-3	0	1	7	12	nt	nt	nt	nt
COc1ccccc1-c1cc2nc(C)c(CCC(=O)NCc3ccc(F)cc3)c(C)n2n1	61*	0	-3	10	1	nt	nt	nt	nt
SMILES	T cruzi repl	Efflux pump mplx	HDAC3 inh	AI-2 QS mod	PolyA inh	JMH597 growth	BB721 const-QS lum	BB721 growth	AI-2 QS JMH597	others
O=C(NNC(=O)C1COc2ccccc2O1)c1cccc([N+](=O)[O-])c1 (configuration not stated)	-6	1.2*	-9	16	6	nt	nt	nt	nt	Cmpd fluor yeast=107;CaMdr1 efflux inh=0;Cdr2 pump inh=97;Cdr1 pump inh=0
C[C@H](CO)N1C[C@H](C)[C@@H](CN(C)Cc2ccncc2)Oc2ccc(NC(=O)Cn3cnnn3)cc2C1=O	nt	0	-1	nt	nt	nt	nt	nt	nt
O=S(=O)(/C=C/c1ccccc1)N1CCN(Cc2ccc3c(c2)OCO3)CC1	3	0	-4	11	-65	nt	nt	nt	nt
COc1ccc(CC(=O)N/N=C(\C)c2cccnc2)cc1	-29	0	-11	20	7	nt	nt	nt	nt
COc1ccc(C2NCCc3c2[nH]c2ccccc32)cc1COc1ccc(F)cc1 (configuration not stated)	49	0	7	28	3	nt	nt	nt	nt
CC12CCC(=O)N1C(C(=O)Nc1cc(Cl)ccc1N1CCOCC1)CS2 (configuration not stated)	7	0	-10	18	-15	nt	nt	nt	nt
O=C1/C(=C\c2cccc(O)c2O)SC(=S)N1Cc1ccccc1	31	0	1	29	-2	nt	nt	nt	nt
Cc1cc(C)cc(NC(=S)N2CC(C)OC(C)C2)c1 (configuration not stated)	nt	0	-13	22	nt	nt	nt	nt	nt
O=C(CN1CCN(c2ncc(C(F)(F)F)cc2Cl)CC1)N1CCN(c2ncc(C(F)(F)F)cc2Cl)CC1	44	0.8*	0	19	-20	nt	nt	nt	nt	Cmpd fluor yeast=107;CaMdr1 efflux inh=0;Cdr2 pump inh=112;Cdr1 pump inh=0
CC(CCN1C(Nc2ccccc2)=NC[C@@H]1C)c1ccccc1 (some centres not stated)	14	0	-8	10	-17	nt	nt	nt	nt
Cc1c(C(=O)OCC(=O)NCc2ccco2)cccc1[N+](=O)[O-]	nt	0	9	nt	nt	nt	nt	nt	nt
